Laboratory results reported in ChEMBL document CHEMBL1955854, “New retinoid derivatives as back-ups of Adarotene” (Bioorg Med Chem, 2012).

Legend:
[1] = Chemical stability in aqueous buffer containing 5% DMSO and 5% tween 80 at pH 1.2 assessed as compound recovery in anoxic conditions after 3 hrs by UPLC analysis; type: physicochemical; conditions: read-out: Stability
Method in brief: (§1)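 Stability at 37 °C in aqueous buffer with 5% DMSO and 5% Tween 80 at pH 1.2, 6.8 or 7.4; percent recovery by HPLC/UPLC on BEH C18 column, water+0.1% TFA/acetonitrile gradient from 40% to 95% acetonitrile over 8 min, room temperature.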

[2] = Chemical stability in aqueous buffer containing 5% DMSO and 5% tween 80 at pH 6.8 assessed as compound recovery in anoxic conditions after 6 hrs by UPLC analysis; type: physicochemical; conditions: read-out: Stability; method in brief: as §1
[3] = Chemical stability in aqueous buffer containing 5% DMSO and 5% tween 80 at pH 6.8 assessed as compound recovery in anoxic conditions after 24 hrs by UPLC analysis; type: physicochemical; conditions: read-out: Stability; method in brief: as §1
[4] = Chemical stability in aqueous buffer containing 5% DMSO and 5% tween 80 at pH 7.4 assessed as compound recovery in anoxic conditions after 6 hrs by UPLC analysis; type: physicochemical; conditions: read-out: Stability; method in brief: as §1
[5] = Chemical stability in aqueous buffer containing 5% DMSO and 5% tween 80 at pH 7.4 assessed as compound recovery in anoxic conditions after 24 hrs by UPLC analysis; type: physicochemical; conditions: read-out: Stability; method in brief: as §1
[6] = Chemical stability in aqueous buffer containing 5% DMSO and 5% tween 80 at pH 1.2 assessed as compound recovery in anoxic conditions after 12 hrs by UPLC analysis; type: physicochemical; conditions: pH 1.2, 12 h; method in brief: as §1
NCI-H460 [7] = test: Antiproliferative activity against human NCI-H460 cells incubated for 24 hrs drug exposure measured after 48 hrs of recovery by sulforhodamine B assay; type: functional, cell-based
A-431 [8] = test: Antiproliferative activity against human A431 cells incubated for 24 hrs drug exposure measured after 48 hrs of recovery by sulforhodamine B assay; type: functional, cell-based
[9] = Solubility in water; type: physicochemical; conditions: buffer
NCI-H460 [10] = test: Antitumor activity against human NCI-H460 cells xenografted in nude CD1 mouse assessed as tumor volume inhibition at 18 mg/kg, iv administered qd 3 times per week for 2 weeks relative to control; type: functional; conditions: NCI-H460, 336 h, read-out: TGI
Method in brief: (§2)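 CD1 nude mice given s.c. right-flank NCI-H460 (3 × 10⁶) or A431 (5 × 10⁶) cells from culture on day 0; eight mice per group. Dosing began day 3 at ~50 mm³ tumors; vehicle 10% DMSO, 9% HPBCD, 14.4% PEG1000 in water. Diameters taken biweekly by caliper; mice weighed daily, maximum BWL% reported; Mann–Whitney versus vehicle.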

A-431 [11] = test: Antitumor activity against human A431 cells xenografted in nude CD1 mouse assessed as tumor volume inhibition at 37 mg/kg, iv administered qd 3 times per week for 2 weeks relative to control; type: functional; conditions: A-431, 336 h, read-out: TGI; method in brief: as §2
A-431 [12] = test: Antitumor activity against human A431 cells xenografted in nude CD1 mouse assessed as tumor volume inhibition at 10 mg/kg, iv administered qd 3 times per week for 2 weeks relative to control; type: functional; conditions: A-431, 336 h, read-out: TGI; method in brief: as §2
Mus musculus [13] = test: Toxicity in nude CD1 mouse xenografted with human NCI-H460 NSCLC cells assessed as body weight loss at 18 mg/kg, iv administered qd 3 times per week for 2 weeks; type: organism-based; design: dose 18 mg/kg, route intravenous; conditions: in vivo, 336 h; method in brief: as §2
Mus musculus [14] = test: Toxicity in nude CD1 mouse xenografted with human A431 cells assessed as body weight loss at 37 mg/kg, iv administered qd 3 times per week for 2 weeks; type: organism-based, A-431; design: dose 37 mg/kg, route intravenous; conditions: in vivo, 336 h; method in brief: as §2
Mus musculus [15] = test: Toxicity in nude CD1 mouse xenografted with human A431 cells assessed as body weight loss at 10 mg/kg, iv administered qd 3 times per week for 2 weeks; type: organism-based, A-431; design: dose 10 mg/kg, route intravenous; conditions: in vivo, 336 h; method in brief: as §2
[16] = Toxicity in iv dosed nude CD1 mouse xenografted with human A431 cells assessed as mortality administered qd 3 times per week for 2 weeks; type: organism-based, A-431; conditions: in vivo
Plasma [17] = test: Prodrug conversion in mouse plasma assessed as drug concentration at 0.5 hrs; type: ADME, cell-free
Method in brief: (§3)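 Prodrugs already shown stable at pH 1.2, 6.8 and 7.4 were incubated in murine plasma and sampled over time up to 6 h. A parallel incubation used murine plasma pretreated with the esterase inhibitor PMSF (phenylmethyl sulfonyl fluoride).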

Plasma [18] = test: Prodrug conversion in mouse plasma assessed as drug concentration at 0.5 hrs in presence of esterase inhibitor PMSF; type: ADME, cell-free
Method in brief: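 Prodrug incubated with murine plasma pretreated with the esterase inhibitor PMSF, run alongside untreated plasma; release of parent followed over time.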

Plasma [19] = test: Prodrug conversion in mouse plasma assessed as drug concentration at 1 hr; type: ADME, cell-free; method in brief: as §3
Plasma [20] = test: Prodrug conversion in mouse plasma assessed as drug concentration at 3 hrs; type: ADME, cell-free; method in brief: as §3
Plasma [21] = test: Prodrug conversion in mouse plasma assessed as drug concentration at 6 hrs; type: ADME, cell-free; method in brief: as §3
Plasma [22] = test: Prodrug conversion in mouse plasma assessed as drug concentration at 6 hrs in presence of esterase inhibitor PMSF; type: ADME, cell-free; method in brief: as §3

Row | Structure (SMILES) | remaining at 3 h [1] | remaining at 24 h [3] | remaining at 24 h [5] | Stability [6] | IC50 (NCI-H460 [7]) | IC50 (A-431 [8]) | solubility [9] | further results
1 | CN1CCN(CCCC(=O)Oc2ccc(-c3ccc(/C=C/C(=O)O)cc3)cc2C23CC4CC(CC(C4)C2)C3)CC1 | > 99% | 85% | 64% | Stable | 0.24 µM | 0.41 µM | Insoluble | remaining at 6 h [2]: 98%; remaining at 6 h [4]: 89%
2 | O=C(O)/C=C/c1ccc(-c2ccc(OCCN3CCOCC3)c(C34CC5CC(CC(C5)C3)C4)c2)cc1 | > 99% | > 99% | > 99% | Stable | > 10 µM | – | Insoluble | –
3 | O=C(O)/C=C/c1ccc(-c2ccc(OC(=O)NCC(=O)O)c(C34CC5CC(CC(C5)C3)C4)c2)cc1 | > 99% | > 99% | > 99% | Stable | 3 µM | – | Insoluble | –
4 | O=C(O)/C=C/c1ccc(-c2ccc(OC(=O)NC3CCN(C(=O)OCc4ccccc4)CC3)c(C34CC5CC(CC(C5)C3)C4)c2)cc1 | > 99% | > 99% | > 99% | Stable | 5 µM | – | Insoluble | –
5 | N#CCOc1ccc(-c2ccc(/C=C/C(=O)O)cc2)cc1C12CC3CC(CC(C3)C1)C2 | > 99% | > 99% | > 99% | Stable | 0.85 µM | – | Insoluble | –
6 | CCCOC(=O)OCOc1ccc(-c2ccc(/C=C/C(=O)O)cc2)cc1C12CC3CC(CC(C3)C1)C2 | > 99% | > 99% | > 99% | Stable | 0.32 µM | – | Insoluble | –
7 | COCCOCOc1ccc(-c2ccc(/C=C/C(=O)O)cc2)cc1C12CC3CC(CC(C3)C1)C2 | – | – | – | Stable | 4.2 µM | – | Insoluble | –
8 | O=C(O)/C=C/c1ccc(-c2ccc(OC(=O)CCCN3CCOCC3)c(C34CC5CC(CC(C5)C3)C4)c2)cc1 | > 99% | 90% | 88% | Stable | 0.22 µM | 0.34 µM | Insoluble | remaining at 6 h [2]: 99%; remaining at 6 h [4]: 99%; inhibition in vivo at 18 mg/kg (NCI-H460 [10]): 37%; inhibition in vivo at 37 mg/kg (A-431 [11]): 59%; inhibition in vivo at 10 mg/kg (A-431 [12]): 34%; Activity (Mus musculus [13]): 10%; Activity (Mus musculus [14]): 18%; Activity (Mus musculus [15]): 0%; MTD at 336 h [16]: 18 mg/kg
9 | CC(C)C[C@H](NC(=O)Oc1ccc(-c2ccc(/C=C/C(=O)O)cc2)cc1C12CC3CC(CC(C3)C1)C2)C(=O)NCC(=O)O | > 99% | > 99% | > 99% | Stable | 3.5 µM | – | Insoluble | –
10 | O=C(O)/C=C/c1ccc(-c2ccc(OC(=O)C3CC3)c(C34CC5CC(CC(C5)C3)C4)c2)cc1 | > 99% | > 99% | > 99% | Stable | 0.85 µM | – | Insoluble | Drug metabolism (Plasma [17]): 100%; Drug metabolism (Plasma [18]): 43.95%; Drug metabolism (Plasma [19]): 100%; Drug metabolism (Plasma [20]): 100%; Drug metabolism (Plasma [21]): 100%; Drug metabolism (Plasma [22]): 99.76%
11 | CCCCC/C=C/C/C=C/CCCCCCCC(=O)Oc1ccc(-c2ccc(/C=C/C(=O)O)cc2)cc1C12CC3CC(CC(C3)C1)C2 | – | – | – | Stable | 7.8 µM | – | Insoluble | –
12 | CCCCCCCCCCCNC(=O)Oc1ccc(-c2ccc(/C=C/C(=O)O)cc2)cc1C12CC3CC(CC(C3)C1)C2 | > 99% | > 99% | > 99% | Stable | 1.39 µM | – | Insoluble | –
13 | O=C(O)/C=C/c1ccc(-c2ccc(OC(=O)COCCOCCOCC(=O)O)c(C34CC5CC(CC(C5)C3)C4)c2)cc1 | > 99% | > 99% | > 99% | Stable | 0.17 µM | 0.33 µM | Insoluble | –
14 | CC(=O)Oc1ccc(-c2ccc(/C=C/C(=O)O)cc2)cc1C12CC3CC(CC(C3)C1)C2 | > 99% | > 99% | > 99% | Stable | 0.26 µM | 0.53 µM | Insoluble | –
15 | NC1(C(=O)Oc2ccc(-c3ccc(/C=C/C(=O)O)cc3)cc2C23CC4CC(CC(C4)C2)C3)CC1.O=C(O)C(F)(F)F | > 99% | > 99% | 62% | Stable | 0.1 µM | 0.4 µM | Insoluble | remaining at 6 h [4]: 88%; Drug metabolism (Plasma [17]): 97.02%; Drug metabolism (Plasma [18]): 87.31%; Drug metabolism (Plasma [19]): 96.87%; Drug metabolism (Plasma [20]): 96.66%; Drug metabolism (Plasma [21]): 96.31%; Drug metabolism (Plasma [22]): 97.77%
16 | CCCCCCCCCCC(=O)Oc1ccc(-c2ccc(/C=C/C(=O)O)cc2)cc1C12CC3CC(CC(C3)C1)C2 | > 99% | > 99% | > 99% | Stable | 1.54 µM | – | Insoluble | –
17 | CC(C)NC(=O)Oc1ccc(-c2ccc(/C=C/C(=O)O)cc2)cc1C12CC3CC(CC(C3)C1)C2 | > 99% | > 99% | > 99% | Stable | 5 µM | – | Insoluble | –
18 | CC(C)[C@H](N)C(=O)Oc1ccc(-c2ccc(/C=C/C(=O)O)cc2)cc1C12CC3CC(CC(C3)C1)C2.Cl | > 99% | 39% | 12% | Stable | 0.51 µM | 0.41 µM | Insoluble | remaining at 6 h [2]: 92%; remaining at 6 h [4]: 62%
19 | O=C(O)/C=C/c1ccc(-c2ccc(OCN3C(=O)c4ccccc4C3=O)c(C34CC5CC(CC(C5)C3)C4)c2)cc1 | > 99% | > 99% | > 99% | Stable | 8.4 µM | – | Insoluble | –
20 | CNCCNC(=O)Oc1ccc(-c2ccc(/C=C/C(=O)O)cc2)cc1C12CC3CC(CC(C3)C1)C2.Cl | > 99% | 69% | 36% | Stable | 0.24 µM | 0.32 µM | Insoluble | remaining at 6 h [2]: 92%; remaining at 6 h [4]: 76%; Drug metabolism (Plasma [17]): 96.23%; Drug metabolism (Plasma [18]): 1.35%; Drug metabolism (Plasma [19]): 99.8%; Drug metabolism (Plasma [20]): 99.94%; Drug metabolism (Plasma [21]): 99.95%; Drug metabolism (Plasma [22]): 17.55%
